Broadly, the IC50 is the concentration that gives 50% inhibition.

Consider two compounds from ChEMBL document CHEMBL3232764, “Influence of the adamantyl moiety on the activity of biphenylacrylohydroxamic acid-based HDAC inhibitors” (Eur J Med Chem, 2014).

The source made the active and inactive calls. The calls are words filed in the database; no cut-off is given here.

For test [1], the system named is IGROV-1. Kind of test: Cell cycle arrest in human IGROV1 cells assessed as accumulation at G1 phase at IC80 after 24 hrs by propidium iodide staining-based flow cytometry (reference value: 49.98%). In kind it is functional. Summed up:
(§1)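 Cell-cycle distribution in IGROV-1 cells read by flow cytometry of propidium iodide–stained cells.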

In test [2] the target is T1, Protein deacetylase HDAC6 (Homo sapiens) (UniProt Q9UBN7).
T1 sequence (whole entry): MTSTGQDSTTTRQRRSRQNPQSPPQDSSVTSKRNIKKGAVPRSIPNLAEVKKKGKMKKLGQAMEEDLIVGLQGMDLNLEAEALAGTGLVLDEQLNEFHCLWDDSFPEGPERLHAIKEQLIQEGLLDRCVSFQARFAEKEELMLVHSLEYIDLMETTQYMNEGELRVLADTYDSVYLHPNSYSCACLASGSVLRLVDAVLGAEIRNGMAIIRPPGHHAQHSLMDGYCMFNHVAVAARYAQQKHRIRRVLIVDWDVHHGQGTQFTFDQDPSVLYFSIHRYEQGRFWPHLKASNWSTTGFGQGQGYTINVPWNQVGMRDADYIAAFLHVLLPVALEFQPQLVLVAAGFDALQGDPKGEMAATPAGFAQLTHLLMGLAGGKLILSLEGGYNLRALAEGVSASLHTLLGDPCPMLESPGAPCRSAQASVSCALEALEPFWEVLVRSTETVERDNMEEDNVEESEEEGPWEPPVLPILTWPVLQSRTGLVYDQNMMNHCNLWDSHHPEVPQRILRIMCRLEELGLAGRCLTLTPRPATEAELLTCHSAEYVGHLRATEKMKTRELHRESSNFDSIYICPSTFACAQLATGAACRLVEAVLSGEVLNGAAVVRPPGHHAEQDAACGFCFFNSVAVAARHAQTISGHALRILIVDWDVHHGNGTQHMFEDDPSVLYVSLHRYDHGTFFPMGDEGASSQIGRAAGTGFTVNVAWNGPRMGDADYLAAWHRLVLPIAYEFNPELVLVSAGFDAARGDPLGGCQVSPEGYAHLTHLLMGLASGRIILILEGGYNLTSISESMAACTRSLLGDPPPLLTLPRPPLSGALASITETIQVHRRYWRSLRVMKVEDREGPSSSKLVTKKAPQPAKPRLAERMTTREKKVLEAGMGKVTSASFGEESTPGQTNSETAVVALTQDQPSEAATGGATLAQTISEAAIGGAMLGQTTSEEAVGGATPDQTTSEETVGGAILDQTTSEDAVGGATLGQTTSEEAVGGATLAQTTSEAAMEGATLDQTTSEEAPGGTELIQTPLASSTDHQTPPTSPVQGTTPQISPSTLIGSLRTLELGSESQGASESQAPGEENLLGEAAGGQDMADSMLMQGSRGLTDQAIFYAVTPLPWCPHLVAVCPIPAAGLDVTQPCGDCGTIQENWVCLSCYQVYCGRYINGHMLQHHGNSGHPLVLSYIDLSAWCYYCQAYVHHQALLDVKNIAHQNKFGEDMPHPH
Kind of test: Inhibition of HDAC6 in human IGROV1 cells assessed as increase in tubulin acetylation at IC80 after 4 to 24 hrs by Western blot analysis. In kind it is cell-based. The note with it: IGROV-1. The essentials: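 Cells treated with various concentrations of HDAC inhibitors, collected, lysed and analysed by Western blotting.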
Background: Immunoblotting shows a protein as a band on a membrane.

Test [3] deals with Histone deacetylase 2 (Homo sapiens, UniProt Q92769). In kind it is cell-based, HeLa.
The nature of test [4]: Antiproliferative activity against p53 defective cis-platinum-resistant human IGROV1/Pt1 cells assessed as growth inhibition after 72 hrs. In kind it is functional, cell-based. Conditions: IGROV-1/Pt1, 72 h. Summed up: (§2)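 Log-phase cells seeded in duplicate in 6-well plates; drug added 24 h after seeding. Cells harvested 72 h after drug exposure and counted with a cell counter. IC50 = drug concentration giving 50% reduction in cell number versus untreated control.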

Test [5] is described as follows: cells. In kind it is functional, cell-based. Conditions: Homo sapiens, NCI-H460, 72 h.
Test [6] is described as follows: Cell cycle arrest in human IGROV1 cells assessed as accumulation at G2/M phase at IC80 after 24 hrs by propidium iodide staining-based flow cytometry (reference value: 13.21%). Conditions: IGROV-1. In kind it is functional. The essentials: as §1
On the technique in general: In flow cytometry, cells or beads pass a laser one at a time.

The subject of test [7] is IGROV-1. The test can be described thus: Cell cycle arrest in human IGROV1 cells assessed as accumulation at S phase at IC80 after 24 hrs by propidium iodide staining-based flow cytometry (reference value: 36.81%). In kind it is functional. Summed up: as §1
The target in test [8] is T2, Protein deacetylase HDAC6 (Homo sapiens, UniProt Q9UBN7).
T2 sequence (Q9UBN7 whole entry): T1 sequence (whole entry)
Kind of test: Inhibition of human HDAC6 using fluorogenic tetrapeptide RHKKAc as substrate.

Test [9] relates to IGROV-1. The test can be described thus: Antiproliferative activity against human IGROV1 cells assessed as growth inhibition after 72 hrs. In kind it is functional, cell-based. Conditions: IGROV-1, 72 h. Summed up: as §2
Test [10] deals with T3, Histone deacetylase 7 (Homo sapiens, UniProt Q8WUI4).
T3 sequence (Q8WUI4 whole entry): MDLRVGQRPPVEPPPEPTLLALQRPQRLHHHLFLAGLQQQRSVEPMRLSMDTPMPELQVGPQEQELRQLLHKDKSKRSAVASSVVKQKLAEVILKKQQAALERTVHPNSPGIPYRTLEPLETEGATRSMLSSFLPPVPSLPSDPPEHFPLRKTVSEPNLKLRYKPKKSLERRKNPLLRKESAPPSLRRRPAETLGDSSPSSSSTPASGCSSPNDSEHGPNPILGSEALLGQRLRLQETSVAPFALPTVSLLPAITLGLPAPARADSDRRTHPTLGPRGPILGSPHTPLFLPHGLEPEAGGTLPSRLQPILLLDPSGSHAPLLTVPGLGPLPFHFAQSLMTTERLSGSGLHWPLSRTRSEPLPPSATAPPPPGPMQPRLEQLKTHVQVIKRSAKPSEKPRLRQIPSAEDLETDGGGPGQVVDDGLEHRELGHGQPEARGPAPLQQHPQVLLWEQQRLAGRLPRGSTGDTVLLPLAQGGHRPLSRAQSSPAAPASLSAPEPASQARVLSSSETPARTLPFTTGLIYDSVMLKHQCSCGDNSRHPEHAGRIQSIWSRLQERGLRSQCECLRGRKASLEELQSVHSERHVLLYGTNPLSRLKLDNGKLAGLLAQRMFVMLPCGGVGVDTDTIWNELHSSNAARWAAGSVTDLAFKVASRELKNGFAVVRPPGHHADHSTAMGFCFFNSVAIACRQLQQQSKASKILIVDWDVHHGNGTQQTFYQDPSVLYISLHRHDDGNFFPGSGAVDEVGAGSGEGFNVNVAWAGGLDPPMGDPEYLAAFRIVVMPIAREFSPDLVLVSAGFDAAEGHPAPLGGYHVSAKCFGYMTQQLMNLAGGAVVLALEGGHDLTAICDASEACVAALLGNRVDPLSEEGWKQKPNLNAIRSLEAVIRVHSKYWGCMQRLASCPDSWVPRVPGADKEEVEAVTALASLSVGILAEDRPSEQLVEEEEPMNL
Kind of test: Inhibition of human HDAC7 using fluorogenic tetrapeptide RHKKAc as substrate.

Sequence of Histone deacetylase 2 (Q92769 whole entry): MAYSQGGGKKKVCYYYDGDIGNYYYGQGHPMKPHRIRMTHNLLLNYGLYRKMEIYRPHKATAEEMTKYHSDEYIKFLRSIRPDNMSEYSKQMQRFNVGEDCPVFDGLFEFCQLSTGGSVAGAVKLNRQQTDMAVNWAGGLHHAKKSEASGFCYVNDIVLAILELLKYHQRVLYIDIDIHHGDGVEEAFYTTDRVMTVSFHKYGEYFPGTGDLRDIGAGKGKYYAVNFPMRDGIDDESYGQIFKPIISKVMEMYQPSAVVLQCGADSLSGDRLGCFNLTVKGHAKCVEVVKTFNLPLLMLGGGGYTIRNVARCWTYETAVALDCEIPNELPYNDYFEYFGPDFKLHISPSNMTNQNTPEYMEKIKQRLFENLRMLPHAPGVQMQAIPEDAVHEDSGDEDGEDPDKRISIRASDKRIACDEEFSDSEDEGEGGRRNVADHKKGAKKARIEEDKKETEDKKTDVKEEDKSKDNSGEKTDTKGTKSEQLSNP

With `COc1ccc(-c2ccc(/C=C/C=C/C(=O)NO)cc2)cc1C12CC3CC(CC(C3)C1)C2`, the Activity in test [1] came to 70.35%; in test [6] it was 7.46%; in test [7] it was 22.18%. In test [2], the outcome was inactive. Moreover, the half-inhibitory concentration (IC50) in test [3] is above 10000 nM; in test [4], 2030 nM; in [5], 1400 nM; in test [8] it was 16700 nM; in test [9], 1300 nM.
Take `COc1ccc(-c2ccc(/C=C/C=C/C(=O)NO)cc2)cc1`: the IC50 in [10] is above 100000 nM; in [8] it was 3260 nM.
